B1: Osa-1-4 twister ribozyme (parent)
chain: CCGCCUAACACUGCCAAUGCCGGUCCCAAGCCCGGAUAAAAGUGGAGGGGGCGG

The variants in the data set derive from B1. The experiment in a line: self-cleavage, relative activity (ratio to wild type); higher = more cleavage; co-transcriptional. The gist of the method:
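A DNA template was synthesised for a 54-nucleotide twister ribozyme from Oryza sativa, with 97 % wild-type base and 1 % of each other base at each of the 48 positions downstream of the cleavage site. The ribozyme cleaved itself co-transcriptionally during 2 h of in vitro transcription at 37 °C. Reverse transcription with a template-switching oligonucleotide, PCR amplification and deep sequencing followed, and cleavage status came from reads with or without upstream sequence. Relative activity is the fraction cleaved normalised to wild type.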
On to C32U G30A, for which the self-cleavage turned out to be 0.02.
Regarding C32U G30U, the self-cleavage is 0.02.
To C32G G48U belongs 0.03.
Turning to C32G G48A, the self-cleavage came out at 0.05.
Then C32G G48C, with 0.04.
C33G U24G: the self-cleavage amounted to 0.01.
For C33G U24A, the self-cleavage worked out at 0.04.
Take C33G U24C: the self-cleavage turned out to be 0.04.
In the case of C33A G54A, the self-cleavage came out at 0.11.
With C33A G54U, the self-cleavage worked out at 0.24.
With C33A G54C, the self-cleavage stood at 0.07.
Take C32G G42A: the self-cleavage came to 0.09.
With C32G G42U, the self-cleavage was 0.04.
Consider C32G G42C, for which the self-cleavage was determined as 0.08.
C32U U18C: the self-cleavage was 0.18.
C32U U18A: the self-cleavage turned out to be 0.16.
To C32U U18G belongs 0.22; to C33U C9G, 0.3; to C33U C9U, 0.39.
On to C33U C9A, for which the self-cleavage was 0.2.
Consider C33G U18A, for which the self-cleavage was found to be 0.07.
On to C33G U18G, for which the self-cleavage came to 0.08.
Regarding C33G U18C, the self-cleavage is 0.08.
To C32U G13C belongs 0.01.
Take C32U G13U: the self-cleavage stood at 0.01.
For the variant C32U G13A, the self-cleavage was determined as 0.03.
For C32U U43G, the self-cleavage came to 0.09.
C32U U43C: the self-cleavage is 0.06.
Then C32U U43A, with 0.09.
Consider C32G G53U, for which the self-cleavage came to 0.07.
Take C32G G53C: the self-cleavage is 0.06.
For the variant C32G G53A, the self-cleavage was 0.1.
Consider C33A G19C, for which the self-cleavage was 0.03.
As for C33A G19A, the self-cleavage worked out at 0.07.
To C33A G19U belongs 0.04; to C33G U12G, 0.07.
For the variant C33G U12A, the self-cleavage was 0.05.
As to C33G U12C, the self-cleavage was determined as 0.03.
Consider C32U G35U, for which the self-cleavage was 0.06.
Regarding C32U G35C, the self-cleavage came to 0.06.
Turning to C32U G35A, the self-cleavage was 0.08.
In the case of C33G G19C, the self-cleavage stood at 0.02.
As to C33G G19A, the self-cleavage is 0.05.
Turning to C33G G19U, the self-cleavage was determined as 0.03.
As to C32G G51U, the self-cleavage was 0.07.
Consider C32G G51A, for which the self-cleavage came out at 0.09.
Regarding C32G G51C, the self-cleavage stood at 0.05.
As to C32U G34U, the self-cleavage is 0.08.
Take C32U G34C: the self-cleavage worked out at 0.07.
Take C32U G34A: the self-cleavage came to 0.09.
Turning to C33G G30A, the self-cleavage worked out at 0.02.
In the case of C33G G30C, the self-cleavage was 0.02.
As to C33G G30U, the self-cleavage turned out to be 0.02.
Then C32G G23C, with 0.08; and C32G G23U, with 0.29; and C32G G23A, with 0.27.
Then C33A U12C, with 0.06.
For the variant C33A U12G, the self-cleavage turned out to be 0.06.
To C33A U12A belongs 0.06; to C33A G30C, 0.02.
Then C33A G30A, with 0.02; and C33A G30U, with 0.02; and C32U G50U, with 0.11.
With C32U G50C, the self-cleavage turned out to be 0.09.
For the variant C32U G50A, the self-cleavage amounted to 0.1.
For the variant C32U G53A, the self-cleavage was determined as 0.09.
C32U G53U: the self-cleavage stood at 0.09.
Consider C32U G53C, for which the self-cleavage is 0.05.
To C33A U37A belongs 0.34; to C33A U37G, 0.29.
For C33A U37C, the self-cleavage came out at 0.14.
On to C32G G50U, for which the self-cleavage was determined as 0.11.
Take C32G G50A: the self-cleavage was determined as 0.1.
To C32G G50C belongs 0.09.
In the case of C32G U37C, the self-cleavage turned out to be 0.14.
To C32G U37A belongs 0.16.
Take C32G U37G: the self-cleavage is 0.19.
As for C33A U43A, the self-cleavage was found to be 0.08.
Then C33A U43C, with 0.06; and C33A U43G, with 0.08.
With C33U G30U, the self-cleavage was determined as 0.03.
Turning to C33U G30C, the self-cleavage was 0.04.
In the case of C33U G30A, the self-cleavage stood at 0.04.
Consider C32U G48A, for which the self-cleavage is 0.03.
As to C32U G48C, the self-cleavage came to 0.03.
In the case of C32U G48U, the self-cleavage was 0.03.
Then C33A G23U, with 0.04.
Take C33A G23A: the self-cleavage came out at 0.06.
On to C33A G23C, for which the self-cleavage was found to be 0.02.
With C32G G44U, the self-cleavage is 0.08.
Regarding C32G G44C, the self-cleavage came to 0.07.
For C32G G44A, the self-cleavage was found to be 0.11.
For C32G G35C, the self-cleavage was 0.07.
Then C32G G35A, with 0.09; and C32G G35U, with 0.08; and C33G G44C, with 0.05.
On to C33G G44U, for which the self-cleavage stood at 0.05.
Then C33G G44A, with 0.05; and C32G G45U, with 0.04.
In the case of C32G G45A, the self-cleavage was 0.05.
With C32G G45C, the self-cleavage amounted to 0.03.
As for C33A, the self-cleavage was determined as 0.28.
Take C33U: the self-cleavage is 0.88.
C33G: the self-cleavage stood at 0.06.
With C33A G53A, the self-cleavage was 0.08.
In the case of C33A G53C, the self-cleavage is 0.04.
For the variant C33A G53U, the self-cleavage was 0.06.
Take C32G U12C: the self-cleavage stood at 0.08.
As for C32G U12A, the self-cleavage amounted to 0.12.
As to C32G U12G, the self-cleavage was determined as 0.06.
To C33U G47A belongs 0.08; to C33U G47C, 0.07.
Then C33U G47U, with 0.07.
Turning to C32U C33G, the self-cleavage was 0.02.
For the variant C32U C33A, the self-cleavage was determined as 0.04.
In the case of C32U C33U, the self-cleavage amounted to 0.06.
Take C33G C52U: the self-cleavage worked out at 0.05.
To C33G C52A belongs 0.08; to C33G C52G, 0.26; to C33G G47C, 0.03.
Turning to C33G G47U, the self-cleavage was determined as 0.02.
For the variant C33G G47A, the self-cleavage came to 0.03.
For C33G C9U, the self-cleavage was 0.04.
On to C33G C9G, for which the self-cleavage is 0.07.
For the variant C33G C9A, the self-cleavage amounted to 0.02.
To C33A G47U belongs 0.04; to C33A G47C, 0.04; to C33A G47A, 0.04.
Regarding C33G G51U, the self-cleavage turned out to be 0.05.
To C33G G51A belongs 0.06.
Then C33G G51C, with 0.06; and C32U G22A, with 0.09.
Then C32U G22C, with 0.04.
Take C32U G22U: the self-cleavage came to 0.07.
With C32G U18G, the self-cleavage worked out at 0.14.
With C32G U18C, the self-cleavage is 0.15.
C32G U18A: the self-cleavage was 0.14.
To C32G G49A belongs 0.05; to C32G G49C, 0.04.
In the case of C32G G49U, the self-cleavage is 0.05.
As for C32U C52U, the self-cleavage was 0.2.
Then C32U C52G, with 0.15.
C32U C52A: the self-cleavage stood at 0.13.
In the case of C32U G54A, the self-cleavage is 0.1.
As to C32U G54C, the self-cleavage was found to be 0.09.
With C32U G54U, the self-cleavage is 0.26.
Then C33U G42U, with 0.07.
In the case of C33U G42C, the self-cleavage is 0.08.
As for C33U G42A, the self-cleavage turned out to be 0.14.
C33U G13U: the self-cleavage turned out to be 0.03.
C33U G13C: the self-cleavage is 0.02.
On to C33U G13A, for which the self-cleavage amounted to 0.04.
For C33U G44A, the self-cleavage was determined as 0.5.
As to C33U G44C, the self-cleavage is 0.29.
With C33U G44U, the self-cleavage is 0.53.
On to C32U G44A, for which the self-cleavage is 0.08.
Consider C32U G44C, for which the self-cleavage was 0.09.
As for C32U G44U, the self-cleavage was determined as 0.07.
Turning to C32U U37G, the self-cleavage is 0.26.
As for C32U U37A, the self-cleavage is 0.21.
Consider C32U U37C, for which the self-cleavage amounted to 0.16.
As to C33G G50A, the self-cleavage was 0.06.
On to C33G G50C, for which the self-cleavage was determined as 0.05.
As to C33G G50U, the self-cleavage worked out at 0.09.
For C33G G48C, the self-cleavage came out at 0.03.
Turning to C33G G48A, the self-cleavage came out at 0.02.
Consider C33G G48U, for which the self-cleavage is 0.02.

The values are drawn from the RNAGym collection of RNA variant scans (doi:10.1002/anie.201605470).
